Source: ChEMBL document CHEMBL1122774, “Tri- and tetrapeptide analogues of kinins as potential renal vasodilators” (J Med Chem, 1984)
Several values for one entry are separate records, joined by “and”; a condition that tells them apart may be missing. Equal entries are not always repeated.

Assays:
Canis familiaris [1] = experiment: Compound was evaluated for renal vasodilator activity and represented as ED15 (intravenous administration); format: functional; settings: Canis lupus familiaris
In short: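 Secondary protocol in anesthetized dogs with iv infusion at progressively increasing rates, each level infused 5 min. Potency is the cumulative dose (µg/kg) that lowered renal vascular resistance (MABP / mean RBF) by 15%. Minimum change needed for significance (p = 0.95) is 16% for RVR.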

[2] = Ratio of ED20 of MABP (mean arterial blood pressure) to the ED15 of RVR ( renal vascular resistance).; format: functional
In short: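 Anesthetized dogs in the secondary cumulative-infusion protocol, each dose level 5 min. Selectivity ratio is the dose giving a 20% change in mean arterial blood pressure divided by the cumulative dose lowering renal vascular resistance 15% (RVR ED15).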

[3] = Ratio of ED30 of iliac vascular resistant (IVR) to the ED15 of RVR(renal vascular resistance); format: functional
In short: (§1)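 Anesthetized dogs in the secondary cumulative-infusion protocol, each dose level 5 min. Selectivity ratio is the dose giving a 30% change in iliac vascular resistance divided by the RVR ED15, the cumulative dose decreasing renal vascular resistance by 15%.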

Canis familiaris [4] = experiment: In vivo percent change in renal blood flow at 30 ug/Kg/min.; format: functional, Canis lupus familiaris, Kidney
In short: (§2)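 Primary screen in anesthetized dogs (7-17 kg). Drug infused separately at 3, 30 and 300 µg/(kg min), each infusion lasting 5 min, at about 15-min intervals. Read-outs are renal blood flow, mean arterial blood pressure, heart rate, and RVR (MABP / mean RBF), as percent change. Significance thresholds are defined per number of dogs; n = 1-3 dogs.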

Canis familiaris [5] = experiment: Renal vasodilator activity in anesthetized dogs and percent change in renal vascular resistance (RVR) was determined at 30 ug/Kg/min; format: functional, Canis lupus familiaris; in short: as §2
Canis familiaris [6] = experiment: Renal vasodilator activity in anesthetized dogs and percent change in renal vascular resistance (RVR) was determined at 300 ug/Kg/min; format: functional, Canis lupus familiaris; in short: as §2
Canis familiaris [7] = experiment: In vivo percent change in canine heart rate at 3 ug/Kg/min.; format: functional, Canis lupus familiaris; in short: as §2
Canis familiaris [8] = experiment: In vivo percent change in canine heart rate at 30 ug/Kg/min.; format: functional, Canis lupus familiaris; in short: as §2
Canis familiaris [9] = experiment: In vivo percent change in canine heart rate at 300 ug/Kg/min.; format: functional, Canis lupus familiaris; in short: as §2
Canis familiaris [10] = experiment: In vivo percent change in canine mean arterial blood pressure (MABP) at 3 ug/Kg/min.; format: functional, Canis lupus familiaris; in short: as §2
Canis familiaris [11] = experiment: In vivo percent change in canine mean arterial blood pressure (MABP) at 30 ug/Kg/min.; format: functional, Canis lupus familiaris; in short: as §2
Canis familiaris [12] = experiment: In vivo percent change in canine mean arterial blood pressure (MABP) at 300 ug/Kg/min.; format: functional, Canis lupus familiaris; in short: as §2
Canis familiaris [13] = experiment: In vivo percent change in canine renal blood flow (RBF) at 3 ug/Kg/min.; format: functional, Canis lupus familiaris, Kidney; in short: as §2
Canis familiaris [14] = experiment: In vivo percent change in canine renal blood flow (RBF) at 300 ug/Kg/min.; format: functional, Canis lupus familiaris, Kidney; in short: as §2
Canis familiaris [15] = experiment: In vivo percent change in canine renal vascular resistance (RVR) at 3 ug/Kg/min.; format: functional, Canis lupus familiaris; in short: as §2
[16] = Average max percent decrease in RVR (renal vascular resistance) was determined.
In short: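 Secondary protocol in anesthetized dogs. Drug given as iv infusion at progressively increasing rates, each dose level for 5 min. The maximum effect is taken as the largest percent decrease in renal vascular resistance (RVR) reached with the compound. RVR is calculated as mean arterial blood pressure / mean renal blood flow.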

Canis familiaris [17] = experiment: Renal vasodilator activity in anesthetized dogs and percent change in heart rate (HR) was determined at 300 ug/Kg/min; format: functional, Canis lupus familiaris; in short: as §2
Canis familiaris [18] = experiment: In vivo percent change in canine renal vascular resistance (RVR) at 300 ug/Kg/min.; format: functional, Canis lupus familiaris; in short: as §2
[19] = Ratio of ED30 of iliac vascular resistant (IVR) to the ED15 of RVR (renal vascular resistance); format: functional; in short: as §1
Canis familiaris [20] = experiment: Renal vasodilator activity in anesthetized dogs and percent change in heart rate (HR) was determined at 3 ug/kg min; format: functional, Canis lupus familiaris; in short: as §2
Canis familiaris [21] = experiment: Renal vasodilator activity in anesthetized dogs and percent change in heart rate (HR) was determined at 30 ug/kg min; format: functional, Canis lupus familiaris; in short: as §2
Canis familiaris [22] = experiment: Renal vasodilator activity in anesthetized dogs and percent change in heart rate (HR) was determined at 300 ug/kg min; format: functional, Canis lupus familiaris; in short: as §2
Canis familiaris [23] = experiment: Renal vasodilator activity in anesthetized dogs and percent change in mean arterial blood pressure (MABP) was determined at 3 ug/kg min; format: functional, Canis lupus familiaris; in short: as §2
Canis familiaris [24] = experiment: Renal vasodilator activity in anesthetized dogs and percent change in mean arterial blood pressure (MABP) was determined at 30 ug/kg min; format: functional, Canis lupus familiaris; in short: as §2
Canis familiaris [25] = experiment: Renal vasodilator activity in anesthetized dogs and percent change in mean arterial blood pressure (MABP) was determined at 300 ug/kg min; format: functional, Canis lupus familiaris; in short: as §2
Canis familiaris [26] = experiment: Renal vasodilator activity in anesthetized dogs and percent change in renal blood flow (RBF) was determined at 3 ug/kg min; format: functional, Canis lupus familiaris, Kidney; in short: as §2
Canis familiaris [27] = experiment: Renal vasodilator activity in anesthetized dogs and percent change in renal blood flow (RBF) was determined at 30 ug/kg min; format: functional, Canis lupus familiaris, Kidney; in short: as §2
Canis familiaris [28] = experiment: Renal vasodilator activity in anesthetized dogs and percent change in renal blood flow (RBF) was determined at 300 ug/kg min; format: functional, Canis lupus familiaris, Kidney; in short: as §2
Canis familiaris [29] = experiment: Renal vasodilator activity in anesthetized dogs and percent change in renal vascular resistance (RVR) was determined at 3 ug/kg min; format: functional, Canis lupus familiaris; in short: as §2
Canis familiaris [30] = experiment: Renal vasodilator activity in anesthetized dogs and percent change in renal vascular resistance (RVR) was determined at 300 ug/kg min; format: functional, Canis lupus familiaris; in short: as §2
Canis familiaris [31] = experiment: Renal vasodilator activity in anesthetized dogs and percent change in renal vascular resistance (RVR) was determined at 30 ug/kg min; format: functional, Canis lupus familiaris; in short: as §2
Canis familiaris [32] = experiment: Renal vasodilator activity in anesthetized dogs and percent change in mean arterial blood pressure (MABP) was determined at 3 ug/Kg/min; format: functional, Canis lupus familiaris; in short: as §2

Molecule | ED15 (Canis familiaris [1]) | Ratio [2] | Change (Canis familiaris [4]) | Change (Canis familiaris [5]) | Change (Canis familiaris [7]) | Change (Canis familiaris [8]) | Change (Canis familiaris [9]) | Change (Canis familiaris [10]) | Change (Canis familiaris [11]) | Change (Canis familiaris [12]) | Change (Canis familiaris [13]) | Change (Canis familiaris [14]) | Change (Canis familiaris [15]) | Change (Canis familiaris [18]) | Ratio [19] | Change (Canis familiaris [32]) | other results
H-RPPGFSPFR-OH [BRADYKININ] | 2.8 µg/kg | 7 and 8 | – | – | – | – | – | – | – | – | – | – | – | – | – | – | Ratio [3]: 25
CC(Cc1ccccc1)(NC(=O)[C@@H]1CCCN1C(=O)CCCc1ccc(O)cc1)C(=O)NCCCN.Cl (stereo not given in full) | – | – | 4.3% | -4.7% | 0.7% | 1.3% | 8% | -0.7% | 3% | -1.4% | 3.3% | 11.7% | 4% | – | – | – | Change (Canis familiaris [6]): -11.3%
COc1ccc(CC(C)(NC(=O)[C@@H]2CCCN2C(=O)CCCc2ccc(O)cc2)C(=O)N[C@@H](CCCN=C(N)N)C(=O)O)cc1OC (stereo not given in full) | 506 µg/kg | >12 | 18% | -21.3% | 1.7% | 6.3% | – | -2.7% | -7.7% | -32% | 4.3% | 29.5% | -6.7% | -44.5% | > 12 | – | Decrease [16]: 31%; Change (Canis familiaris [17]): 16%
H-FSPFR-OH | 5.2 µg/kg | >1158 | – | – | – | – | – | – | – | – | – | – | – | – | > 1160 | – | Change (Canis familiaris [20]): 0.8%; Change (Canis familiaris [21]): 0%; Change (Canis familiaris [22]): 4.8%; Change (Canis familiaris [23]): -1.2%; Change (Canis familiaris [24]): 0.5%; Change (Canis familiaris [25]): -5.7%; Change (Canis familiaris [26]): 3%; Change (Canis familiaris [27]): 6.5%; Change (Canis familiaris [28]): 26.2%; Change (Canis familiaris [29]): -3.8%; Change (Canis familiaris [30]): -24.8%; Change (Canis familiaris [31]): -5.1%
CC(Cc1ccccc1)(NC(=O)[C@@H]1CCCN1C(=O)CCCc1ccccc1)C(=O)NCCCN.Cl (stereo not given in full) | – | – | 5.5% | -6% | -1.5% | 0.3% | 0.5% | – | -0.5% | -3.5% | 4% | 10% | -3.5% | -11.5% | – | 0% | –
CC(CN[C@@H](CCCN=C(N)N)C(=O)O)(Cc1ccccc1)NC(=O)[C@@H]1CCCN1C(=O)CCCc1ccccc1 (stereo not given in full) | – | – | 10% | -9% | 0% | -7% | -23% | – | 0% | 8% | 11% | 4% | -12% | -4% | – | -2% | –
